Key:
Format in all cases: ADME
CYP1A2 / CYP1A1 = assay: Selectivity ratio, ratio of IC50 for human recombinant CYP1A2 to IC50 for human recombinant CYP1A1; details: recombinant CYP1A2 and recombinant CYP1A1, read-out: Ratio IC50
Cytochrome P450 1A2 [1] = molecular target: T1, Cytochrome P450 1A2 (Homo sapiens, UniProt P05177); assay: Activity of human recombinant CYP1A2 assessed as NADPH oxidation level per pmol of CYP1A2 level at 10 uM by spectrophotometry; details: recombinant enzyme
T1 sequence (P05177 whole entry): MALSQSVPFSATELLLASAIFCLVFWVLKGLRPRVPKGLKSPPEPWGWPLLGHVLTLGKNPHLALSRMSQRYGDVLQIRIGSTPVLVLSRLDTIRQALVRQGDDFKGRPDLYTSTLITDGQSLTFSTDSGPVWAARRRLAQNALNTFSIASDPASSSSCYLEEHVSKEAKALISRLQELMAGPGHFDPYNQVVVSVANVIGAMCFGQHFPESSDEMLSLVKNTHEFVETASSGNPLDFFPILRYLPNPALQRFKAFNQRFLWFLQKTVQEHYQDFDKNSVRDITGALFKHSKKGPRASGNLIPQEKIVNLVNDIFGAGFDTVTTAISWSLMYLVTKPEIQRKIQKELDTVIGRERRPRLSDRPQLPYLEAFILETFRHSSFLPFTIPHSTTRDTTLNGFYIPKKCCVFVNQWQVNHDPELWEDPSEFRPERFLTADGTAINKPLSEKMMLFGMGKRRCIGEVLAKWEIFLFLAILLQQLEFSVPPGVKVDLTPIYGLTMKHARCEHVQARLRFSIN
In short: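 NADPH oxidation by human recombinant CYP1A2 (5 pmol/ml) in Tris buffer pH 7.4 with stilbene at 1–50 µM. Reaction started with 0.2 mM NADPH, 37 °C, 3 min. Absorbance at 340 nm read every 15 s; NADPH oxidized calculated with extinction coefficient 6.22 mM-1 cm-1.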

Cytochrome P450 1A2 [2] = molecular target: T1, Cytochrome P450 1A2; assay: Inhibition of human recombinant CYP1A2 by spectrophotometry based 7-ethoxyresorufin O-deethylation enzyme assay
In short: (§1)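 EROD assay: fresh DMSO solutions of test compound over various concentrations with 2 µM 7-ethoxyresorufin, 1.3 mM NADP+, 3.3 mM glucose-6-phosphate, 0.5 U/ml G6PDH, 3.3 mM MgCl2 in 100 mM potassium phosphate pH 7.4. Started with enzyme (1.25 pmol CYP1A1, or 5 pmol CYP1A2 or CYP1B1), 37 °C, 15 min. Resorufin fluorescence (ex 550/em 585) against resorufin standard. IC50 read graphically from % of control activity; three parallel experiments.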

CYP1A2 / CYP1B1 = assay: Selectivity ratio, ratio of IC50 for human recombinant CYP1A2 to IC50 for human recombinant CYP1B1; details: recombinant CYP1A2 and recombinant CYP1B1, read-out: Ratio IC50
Cytochrome P450 1A1 = molecular target: T2, Cytochrome P450 1A1 (Homo sapiens, UniProt P04798); assay: Inhibition of human recombinant CYP1A1 by spectrophotometry based 7-ethoxyresorufin O-deethylation enzyme assay; in short: as §1
T2 sequence (P04798 whole entry): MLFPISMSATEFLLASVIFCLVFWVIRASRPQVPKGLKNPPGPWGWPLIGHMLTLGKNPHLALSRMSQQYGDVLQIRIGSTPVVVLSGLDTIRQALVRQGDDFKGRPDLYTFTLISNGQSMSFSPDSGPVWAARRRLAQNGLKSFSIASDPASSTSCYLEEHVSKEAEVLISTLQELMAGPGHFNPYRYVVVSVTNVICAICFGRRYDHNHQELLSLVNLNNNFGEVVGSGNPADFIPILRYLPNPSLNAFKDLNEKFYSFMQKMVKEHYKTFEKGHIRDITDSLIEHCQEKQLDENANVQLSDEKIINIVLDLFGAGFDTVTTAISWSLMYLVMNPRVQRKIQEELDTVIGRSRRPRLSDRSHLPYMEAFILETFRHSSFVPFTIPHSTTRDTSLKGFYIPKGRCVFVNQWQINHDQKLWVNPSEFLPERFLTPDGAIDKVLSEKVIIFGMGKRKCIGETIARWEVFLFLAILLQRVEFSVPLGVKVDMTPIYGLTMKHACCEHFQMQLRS

Cytochrome P450 1B1 = molecular target: T3, Cytochrome P450 1B1 (Homo sapiens, UniProt Q16678); assay: Inhibition of human recombinant CYP1B1 by spectrophotometry based 7-ethoxyresorufin O-deethylation enzyme assay; in short: as §1
T3 sequence (Q16678 whole entry): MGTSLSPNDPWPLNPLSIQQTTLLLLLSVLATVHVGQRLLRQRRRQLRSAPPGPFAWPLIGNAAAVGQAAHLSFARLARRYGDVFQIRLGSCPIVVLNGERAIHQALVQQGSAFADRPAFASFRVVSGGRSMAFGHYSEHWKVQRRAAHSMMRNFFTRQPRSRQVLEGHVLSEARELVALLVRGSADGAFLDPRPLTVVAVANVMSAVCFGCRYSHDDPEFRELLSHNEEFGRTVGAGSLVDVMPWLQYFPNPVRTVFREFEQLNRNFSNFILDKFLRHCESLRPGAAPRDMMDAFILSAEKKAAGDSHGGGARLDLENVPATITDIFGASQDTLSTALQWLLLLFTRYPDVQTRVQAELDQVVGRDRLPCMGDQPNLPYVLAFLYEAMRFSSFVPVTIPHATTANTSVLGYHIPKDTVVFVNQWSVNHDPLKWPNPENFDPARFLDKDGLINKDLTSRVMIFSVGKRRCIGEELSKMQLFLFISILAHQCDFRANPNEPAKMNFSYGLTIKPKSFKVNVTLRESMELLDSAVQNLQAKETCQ

Activity (Cytochrome P450 1A2 [1]) [µM/min] | IC50 (Cytochrome P450 1A2 [2]) [nM] | IC50 (Cytochrome P450 1A1) [nM] | IC50 (Cytochrome P450 1B1) [nM] | Compound | selectivity ratio (CYP1A2 / CYP1A1) | selectivity ratio (CYP1A2 / CYP1B1)
< 0.3 | 8100 | 2400 | 2000 | COc1ccc(/C=C/c2ccc(SC)cc2)c(OC)c1 | 3.4 | 4.1
< 0.3 | 5000 | 1400 | 1500 | COc1cc(/C=C/c2ccc(SC)cc2)cc(OC)c1 | 3.6 | 3.3
< 0.6 | > 50000 | 900 | 1000 | COc1ccc(/C=C/c2ccc(SC)cc2)c(OC)c1OC | > 55.5 | > 50
< 0.3 | 39500 | 3800 | 1100 | COc1ccc(OC)c(/C=C/c2ccc(SC)cc2)c1 | 10.4 | 35.9
< 0.3 | 22000 | 1800 | 1100 | COc1cccc(/C=C/c2ccc(SC)cc2)c1OC | 12.2 | 20
< 0.3 | 23000 | 28000 | 5500 | COc1ccc(/C=C/c2ccc(SC)cc2)cc1 | 0.8 | 4.2
2.91 | 15000 | 800 | 900 | COc1cc(OC)c(OC)cc1/C=C/c1ccc(SC)cc1 | 18.7 | 16.7
2.22 | 7000 | 3600 | 2600 | COc1cc(/C=C/c2ccc(SC)cc2)cc(OC)c1OC | 1.9 | 2.7
< 0.3 | 6500 | 400 | 500 | COc1cc(OC)c(/C=C/c2ccc(SC)cc2)c(OC)c1 | 16.3 | 17
< 0.3 | 11500 | 1100 | 500 | COc1cccc(/C=C/c2ccc(SC)cc2)c1 | 10.5 | 23
 | 14500 | 1000 | 300 | CSc1ccc(/C=C/c2ccccc2Cl)cc1 | 14.5 | 48.3
< 0.3 | 7500 | 1000 | 300 | COc1ccccc1/C=C/c1ccc(SC)cc1 | 7.5 | 25

Reference: ChEMBL document CHEMBL2069293, “Design, synthesis and evaluation of the inhibitory selectivity of novel trans-resveratrol analogues on human recombinant CYP1A1, CYP1A2 and CYP1B1” (Bioorg Med Chem, 2012)
